# According to ChEMBL document CHEMBL1124204, “Thiophene systems. 9. Thienopyrimidinedione derivatives as potential antihypertensive agents” (1988):
# Tests used:
# Rattus norvegicus [1] = test: Evaluated for blood pressure lowering activity in spontaneously hypertensive rats (maximum change of systolic blood pressure (SBP)) at a dose of 1.25 mg/kg; format: functional, Artery
# In short: (§1)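 Adult male SHR, conscious, restrained in a chamber at 32 °C. SBP measured indirectly by tail cuff with a pneumatic pulse transducer. After baseline, groups of 4–6 received a single oral gavage dose or vehicle (0.5% methylcellulose). SBP was read at 0.5, 1, 2, 3 and 4 h, and the maximum SBP change ± SEM was reported against the vehicle effect.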
# Rattus norvegicus [2] = test: Time to peak fall in systolic blood pressure in spontaneously hypertensive rats after oral administration of 1.25 mg/kg of the compound
# Rattus norvegicus [3] = test: Evaluated for blood pressure lowering activity in spontaneously hypertensive rats (maximum change of systolic blood pressure (SBP)) at a dose of 5 mg/kg; format: functional, Artery; in short: as §1
# Rattus norvegicus [4] = test: Evaluated for blood pressure lowering activity in the conscious spontaneously hypertensive rats (SHR) (time to peak (h)) at a dose of 5 mg/kg; format: functional
# In short: (§2)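 Conscious adult male SHR in restrainers at 32 °C, with tail-cuff and pulse-transducer SBP recording. Groups of 4–6 got a single gavage dose in 0.5% methylcellulose or vehicle alone. SBP was sampled at 0.5, 1, 2, 3 and 4 h post-dose, and the time (h) at which the peak SBP change occurred was recorded.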
# Canis familiaris = test: Intravenous dose required to produce a 20-fold rightward shift in the phenylephrine dose-response curve in the dog; format: functional, Canis lupus familiaris
# In short: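 Mongrel dogs, anesthetized and bilaterally vagotomized. Mean arterial pressure was recorded via carotid cannula, and drug was given iv through the jugular vein. Phenylephrine dose–response curves were run before and after antagonist. The iv dose (μg/kg) producing a 20-fold rightward shift (DR20) was calculated; n = animals tested.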
# Rattus norvegicus [5] = test: Intravenous dose required to produce 50% inhibition of the phenylephrine pressor response in the spontaneously hypertensive rats; format: functional
# In short: (§3)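 Adult male SHR, anesthetized and bilaterally vagotomized. A carotid artery was cannulated for mean arterial pressure and a jugular vein for iv dosing. Phenylephrine pressor responses were measured before and after antagonist. The iv dose (μg/kg) giving 50% inhibition of the pressor response (ED50) was reported with fiducial limits.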
# Rattus norvegicus [6] = species on record: Rattus norvegicus; test: Peroral dose required to produce a 50 mmHg drop in systolic blood pressure (SBP) in the spontaneously hypertensive rats; format: functional; settings: Artery, po
# In short: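 Adult male SHR, conscious, tail-cuff indirect SBP at 32 °C. Groups of 4–6 were given single oral gavage doses of 0.5–20 mg/kg in 0.5% methylcellulose, with SBP followed over 4 h. The dose giving a 50 mmHg SBP fall (ED50SBP, mg/kg po) was calculated by regression analysis with 95% fiducial limits; n = animals tested.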
# Rattus norvegicus [7] = test: Evaluated for blood pressure lowering activity in the conscious spontaneously hypertensive rats (SHR) (time to peak (h)) at a dose of 1.25 mg/kg; format: functional; in short: as §2
# Rattus norvegicus [8] = test: Evaluated for blood pressure lowering activity in the conscious spontaneously hypertensive rats (SHR) (time to peak (h)) at a dose of 10 mg/kg; format: functional; in short: as §2
# Rattus norvegicus [9] = test: Evaluated for blood pressure lowering activity in spontaneously hypertensive rats (maximum change of systolic blood pressure (SBP)) at a dose of 10 mg/kg; format: functional, Artery; in short: as §1
# Rattus norvegicus [10] = test: Time to peak fall in systolic blood pressure in spontaneously hypertensive rats after oral administration of 10 mg/kg of the compound
# Rattus norvegicus [11] = test: Intravenous dose required to produce a 50% inhibition of the phenylephrine pressor response in the spontaneously hypertensive rats; format: functional; in short: as §3
# Rattus norvegicus [12] = test: Evaluated for blood pressure lowering activity in spontaneously hypertensive rats (maximum change of systolic blood pressure (SBP)) at a dose of 20 mg/kg; format: functional, Artery; in short: as §1
# Rattus norvegicus [13] = test: Time to reach peak blood pressure lowering effect in spontaneously hypertensive rats after oral administration of 20 mg/kg of the compound
# Rattus norvegicus [14] = test: Time to reach peak blood pressure lowering effect in spontaneously hypertensive rats after oral administration of 2.5 mg/kg of the compound
# Rattus norvegicus [15] = test: Evaluated for blood pressure lowering activity in spontaneously hypertensive rats (maximum change of systolic blood pressure (SBP)) at a dose of 2.5 mg/kg; format: functional, Artery; in short: as §1
# Rattus norvegicus [16] = test: Evaluated for blood pressure lowering activity in the conscious spontaneously hypertensive rats (SHR) (time to peak (h)) at a dose of 2.5 mg/kg; format: functional; in short: as §2
# Rattus norvegicus [17] = test: Evaluated for blood pressure lowering activity in spontaneously hypertensive rats (maximum change of systolic blood pressure (SBP)) at a dose of 0.5 mg/kg; format: functional, Artery; in short: as §1
# Rattus norvegicus [18] = test: Time to peak fall in systolic blood pressure in spontaneously hypertensive rats after oral administration of 0.5 mg/kg of the compound
structure (smiles),measurement,setting,value
Cc1ccccc1N1CCN(CCn2c(=O)[nH]c3ccsc3c2=O)CC1,Delta SBP,Rattus norvegicus [1],-33 mmHg
same,Time,Rattus norvegicus [2],1 h
COc1ccccc1N1CCN(CCn2c(=O)c3cscc3n(C(=O)c3ccc(Cl)cc3)c2=O)CC1,Delta SBP,Rattus norvegicus [3],-14 mmHg
same,Time,Rattus norvegicus [4],1 h
COc1cc2nc(N3CCN(C(=O)c4ccco4)CC3)nc(N)c2cc1OC [PRAZOSIN],Delta SBP,Rattus norvegicus [1],-60 mmHg
same,DR20,Canis familiaris,300 µg/kg
same,ED50,Rattus norvegicus [5],0.0104 mg/kg
same,ED50,Rattus norvegicus [6],0.22 mg/kg
same,Time,Rattus norvegicus [7],0.5 h
COc1ccccc1N1CCN(CCn2c(=O)c3cscc3n(C(=O)C(C)C)c2=O)CC1,Delta SBP,Rattus norvegicus [3],-53 mmHg
same,Time,Rattus norvegicus [4],0.5 h
CCCCCCCCn1c(=O)n(CCN2CCN(c3ccccc3OC)CC2)c(=O)c2cscc21,Time,Rattus norvegicus [8],2 h
same,Delta SBP,Rattus norvegicus [9],-54 mmHg
C=CCn1c(=O)n(CCN2CCN(c3ccccc3OC)CC2)c(=O)c2cscc21,Time,Rattus norvegicus [10],1 h
same,Delta SBP,Rattus norvegicus [9],-50 mmHg
COc1ccccc1N1CCN(CCn2c(=O)c3cscc3n(C)c2=O)CC1,Delta SBP,Rattus norvegicus [1],-67 mmHg
same,Time,Rattus norvegicus [2],0.5 h
COc1ccccc1N1CCN(CCCn2c(=O)[nH]c3sccc3c2=O)CC1,Time,Rattus norvegicus [8],0.5 h
same,Delta SBP,Rattus norvegicus [9],-68 mmHg
Cc1ccccc1N1CCN(CCn2c(=O)[nH]c3sccc3c2=O)CC1,Time,Rattus norvegicus [10],0.5 h
same,Delta SBP,Rattus norvegicus [9],-70 mmHg
COc1ccccc1N1CCN(CCn2c(=O)c3sccc3n(C)c2=O)CC1,Delta SBP,Rattus norvegicus [1],-56 mmHg
same,Time,Rattus norvegicus [2],0.5 h
COc1ccccc1N1CCN(CCn2c(=O)[nH]c3ccsc3c2=O)CC1,Delta SBP,Rattus norvegicus [1],-74 mmHg
same,ED50,Rattus norvegicus [11],0.0021 mg/kg
same,DR20,Canis familiaris,4 µg/kg
same,Time,Rattus norvegicus [2],0.5 h
same,ED50,Rattus norvegicus [6],0.19 mg/kg
COc1ccccc1N1CCN(CCn2c(=O)[nH]c3sc(C)c(C)c3c2=O)CC1,Delta SBP,Rattus norvegicus [12],-50 mmHg
same,Time,Rattus norvegicus [13],1 h
O=c1[nH]c2cscc2c(=O)n1CCN1CCN(c2ccccc2Cl)CC1,Delta SBP,Rattus norvegicus [1],-51 mmHg
same,Time,Rattus norvegicus [2],0.5 h
COc1ccccc1N1CCN(CCn2c(=O)c3ccsc3n(C)c2=O)CC1,Delta SBP,Rattus norvegicus [1],-28 mmHg
same,Time,Rattus norvegicus [2],0.5 h
COc1ccccc1N1CCN(CCn2c(=O)[nH]c3c(Cl)scc3c2=O)CC1,Time,Rattus norvegicus [14],0.5 h
same,Delta SBP,Rattus norvegicus [15],-75 mmHg
COC(=O)CCn1c(=O)n(CCN2CCN(c3ccccc3OC)CC2)c(=O)c2cscc21,Time,Rattus norvegicus [10],1 h
same,Delta SBP,Rattus norvegicus [9],-55 mmHg
COc1ccccc1N1CCN(CCn2c(=O)[nH]c3sccc3c2=O)CC1,Delta SBP,Rattus norvegicus [1],-50 mmHg
same,ED50,Rattus norvegicus [11],0.0154 mg/kg
same,DR20,Canis familiaris,20 µg/kg
same,Time,Rattus norvegicus [2],0.5 h
same,ED50,Rattus norvegicus [6],1 mg/kg
COc1ccccc1N1CCN(CCn2c(=O)c3cscc3n(C(=O)C(C)(C)C)c2=O)CC1,Delta SBP,Rattus norvegicus [3],-69 mmHg
same,Time,Rattus norvegicus [4],0.5 h
O=c1[nH]c2sccc2c(=O)n1CCN1CCN(c2ccccc2Cl)CC1,Time,Rattus norvegicus [10],2 h
same,Delta SBP,Rattus norvegicus [9],-43 mmHg
COc1ccccc1N1CCN(CCn2c(=O)c3cscc3n(C(=O)c3ccccc3)c2=O)CC1,Delta SBP,Rattus norvegicus [3],-68 mmHg
same,Time,Rattus norvegicus [4],1 h
COc1ccccc1N1CCN(CCCn2c(=O)[nH]c3ccsc3c2=O)CC1,Time,Rattus norvegicus [10],0.5 h
same,Delta SBP,Rattus norvegicus [9],-43 mmHg
COc1ccc(N2CCN(CCn3c(=O)[nH]c4sccc4c3=O)CC2)cc1,Time,Rattus norvegicus [10],0.5 h
same,Delta SBP,Rattus norvegicus [9],-40 mmHg
CCOC(=O)n1c(=O)n(CCN2CCN(c3ccccc3OC)CC2)c(=O)c2sccc21,Time,Rattus norvegicus [16],0.5 h
same,Delta SBP,Rattus norvegicus [15],-30 mmHg
COc1ccccc1N1CCN(CCn2c(=O)[nH]c3cscc3c2=O)CC1.Cl,ED50,Rattus norvegicus [11],0.0017 mg/kg
same,DR20,Canis familiaris,3 µg/kg
same,Delta SBP,Rattus norvegicus [17],-83 mmHg
same,Time,Rattus norvegicus [18],0.5 h
same,ED50,Rattus norvegicus [6],0.21 mg/kg
Cc1ccccc1N1CCN(CCn2c(=O)[nH]c3cscc3c2=O)CC1,Delta SBP,Rattus norvegicus [1],-36 mmHg
same,Time,Rattus norvegicus [2],0.5 h
O=c1[nH]c2cscc2c(=O)n1CCN1CCN(c2ccc(Cl)cc2)CC1,Time,Rattus norvegicus [10],0.5 h
same,Delta SBP,Rattus norvegicus [9],-56 mmHg
CCOC(=O)CCCCn1c(=O)n(CCN2CCN(c3ccccc3OC)CC2)c(=O)c2sccc21,Time,Rattus norvegicus [14],0.5 h
same,Delta SBP,Rattus norvegicus [15],-30 mmHg
O=c1[nH]c2cscc2c(=O)n1CCN1CCN(c2cccc(Cl)c2)CC1,Time,Rattus norvegicus [8],2 h
same,Delta SBP,Rattus norvegicus [9],-20 mmHg
CCCCn1c(=O)n(CCN2CCN(c3ccccc3OC)CC2)c(=O)c2sccc21,Delta SBP,Rattus norvegicus [1],-28 mmHg
same,Time,Rattus norvegicus [2],0.5 h
CCCCCC(=O)n1c(=O)n(CCN2CCN(c3ccccc3OC)CC2)c(=O)c2cscc21,Delta SBP,Rattus norvegicus [3],-42 mmHg
same,Time,Rattus norvegicus [4],0.5 h
O=c1[nH]c2ccsc2c(=O)n1CCN1CCN(c2ccccc2)CC1,Time,Rattus norvegicus [10],0.5 h
same,Delta SBP,Rattus norvegicus [9],-48 mmHg
COc1ccc(N2CCN(CCn3c(=O)[nH]c4ccsc4c3=O)CC2)cc1,Time,Rattus norvegicus [10],1 h
same,Delta SBP,Rattus norvegicus [9],-68 mmHg
COc1ccc(C(=O)n2c(=O)n(CCN3CCN(c4ccccc4OC)CC3)c(=O)c3cscc32)cc1,Time,Rattus norvegicus [16],2 h
same,Delta SBP,Rattus norvegicus [15],-59 mmHg
COc1ccccc1N1CCN(CCn2c(=O)[nH]c3ccccc3c2=O)CC1,Delta SBP,Rattus norvegicus [1],-54 mmHg
same,ED50,Rattus norvegicus [11],0.0033 mg/kg
same,DR20,Canis familiaris,10 µg/kg
same,ED50,Rattus norvegicus [6],0.54 mg/kg
same,Time,Rattus norvegicus [7],0.5 h
COc1cccc(N2CCN(CCn3c(=O)[nH]c4ccsc4c3=O)CC2)c1,Time,Rattus norvegicus [14],1 h
same,Delta SBP,Rattus norvegicus [15],-28 mmHg
Cl.O=c1[nH]c2cscc2c(=O)n1CCN1CCN(c2ccc(F)cc2)CC1,Time,Rattus norvegicus [10],0.5 h
same,Delta SBP,Rattus norvegicus [9],-68 mmHg
O=c1[nH]c2ccsc2c(=O)n1CCN1CCN(c2ccccc2Cl)CC1,Delta SBP,Rattus norvegicus [1],-30 mmHg
same,Time,Rattus norvegicus [2],0.5 h
COc1ccccc1N1CCN(CCn2c(=O)[nH]c3scc(C)c3c2=O)CC1.Cl.O,Time,Rattus norvegicus [10],0.5 h
same,Delta SBP,Rattus norvegicus [9],-56 mmHg
O=c1[nH]c2sccc2c(=O)n1CCN1CCN(c2ccccc2)CC1,Time,Rattus norvegicus [10],1 h
same,Delta SBP,Rattus norvegicus [9],-45 mmHg
COc1ccccc1N1CCN(CCn2c(=O)[nH]c3sc(Cl)cc3c2=O)CC1,Delta SBP,Rattus norvegicus [1],-25 mmHg
same,Time,Rattus norvegicus [2],0.5 h
CCOC(=O)CCCn1c(=O)n(CCN2CCN(c3ccccc3OC)CC2)c(=O)c2cscc21,Time,Rattus norvegicus [10],0.5 h
same,Delta SBP,Rattus norvegicus [9],-87 mmHg
COc1ccccc1N1CCN(CCn2c(=O)c3sccc3n(C(=O)C(C)(C)C)c2=O)CC1,Time,Rattus norvegicus [16],0.5 h
same,Delta SBP,Rattus norvegicus [15],-62 mmHg
COc1ccccc1N1CCN(CCn2c(=O)c3cscc3n(C(C)=O)c2=O)CC1,Time,Rattus norvegicus [16],0.5 h
same,Delta SBP,Rattus norvegicus [15],-44 mmHg
C#CCn1c(=O)n(CCN2CCN(c3ccccc3OC)CC2)c(=O)c2cscc21,Time,Rattus norvegicus [8],1 h
same,Delta SBP,Rattus norvegicus [9],-52 mmHg
CCOc1ccccc1N1CCN(CCn2c(=O)[nH]c3cscc3c2=O)CC1.Cl,Time,Rattus norvegicus [14],2 h
same,Delta SBP,Rattus norvegicus [15],-79 mmHg
COc1ccccc1N1CCN(CCn2c(=O)[nH]c3csc(C)c3c2=O)CC1.Cl,Delta SBP,Rattus norvegicus [1],-66 mmHg
same,Time,Rattus norvegicus [2],1 h
COc1ccc(N2CCN(CCn3c(=O)[nH]c4cscc4c3=O)CC2)cc1,Time,Rattus norvegicus [10],0.5 h
same,Delta SBP,Rattus norvegicus [9],-51 mmHg
COc1ccccc1N1CCN(CCn2c(=O)c3sccc3n(C(C)=O)c2=O)CC1,Delta SBP,Rattus norvegicus [3],-58 mmHg
same,Time,Rattus norvegicus [4],0.5 h
COc1cccc(N2CCN(CCn3c(=O)[nH]c4cscc4c3=O)CC2)c1,Delta SBP,Rattus norvegicus [12],-52 mmHg
same,Time,Rattus norvegicus [13],0.5 h
COc1ccccc1N1CCN(CCCn2c(=O)[nH]c3cscc3c2=O)CC1,Time,Rattus norvegicus [10],1 h
same,Delta SBP,Rattus norvegicus [9],-38 mmHg
Cl.O=c1[nH]c2cscc2c(=O)n1CCN1CCN(c2ccccc2)CC1,Time,Rattus norvegicus [10],0.5 h
same,Delta SBP,Rattus norvegicus [9],-76 mmHg
